Laboratory results as given in ChEMBL document CHEMBL4414603, “Extracellular vs Intracellular Delivery of CO: Does It Matter for a Stable, Diffusible Gasotransmitter?” (J Med Chem, 2019).
Activity calls are given as the source filed them. No cut-off for these calls is given here.

How the values were obtained:
Albumin [1] = biological target: T1, Albumin (Bos taurus, UniProt P02769); test: Binding affinity to bovine serum albumin at pH 7.4 TRIS buffer at 1:1 ratio of compound to protein by fluorescence based assay; format: ADME; conditions: cattle, isolated protein
T1 sequence (P02769 whole entry): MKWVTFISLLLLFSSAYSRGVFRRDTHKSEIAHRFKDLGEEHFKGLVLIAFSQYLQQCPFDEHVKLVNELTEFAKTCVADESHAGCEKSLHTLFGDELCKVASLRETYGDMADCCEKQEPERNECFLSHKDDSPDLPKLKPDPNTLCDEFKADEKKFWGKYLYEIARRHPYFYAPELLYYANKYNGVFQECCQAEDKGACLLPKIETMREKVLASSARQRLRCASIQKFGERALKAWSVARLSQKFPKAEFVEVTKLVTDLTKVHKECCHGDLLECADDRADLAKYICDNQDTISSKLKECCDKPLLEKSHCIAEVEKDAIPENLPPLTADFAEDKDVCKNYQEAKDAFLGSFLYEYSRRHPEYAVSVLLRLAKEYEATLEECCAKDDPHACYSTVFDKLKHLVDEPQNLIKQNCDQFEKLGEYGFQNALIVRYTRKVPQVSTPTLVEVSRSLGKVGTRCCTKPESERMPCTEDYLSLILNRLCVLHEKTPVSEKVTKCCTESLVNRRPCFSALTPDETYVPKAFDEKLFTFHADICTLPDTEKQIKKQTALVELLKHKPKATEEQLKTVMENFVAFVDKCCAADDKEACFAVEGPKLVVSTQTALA
How it was run: (§1)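 Tryptophan fluorescence quench of BSA (1.4 μM) in TRIS buffer pH 7.4 at 295 K, excitation 282 nm, titrated with compound at 0–22.4 μM; data fitted by Stern-Volmer and modified Stern-Volmer plots.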

RAW264.7 [2] = test: Antiinflammatory activity in mouse RAW264.7 cells assessed as reduction in LPS-induced TNF-alpha expression at up to 50 uM preincubated for 4 hrs followed by 6 hrs incubation under dark condition and subsequent LPS-stimulation and measured after 1 hr by ELISA; format: functional, cell-based
How it was run: (§2)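 RAW 264.7 cells seeded at 1.0×10^4/well, 24 h; compound 0.04–50 μM (0.4% DMSO vehicle) for 4 h without light; one plate then given blue LED (66,351 lx) 1 h at 37 °C. Both plates held 6 h dark at 37 °C, then E. coli O127:B8 LPS 1 μg/mL final for 1 h; supernatant TNF-α by mouse ELISA; 3 experiments, 2 technical replicates, mean ± SEM.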

[3] = Stability of the compound in PBS buffer incubated for >= 1 month under dark condition; format: physicochemical
[4] = Emission property of the compound in water assessed as emission wavelength at 100 uM; format: physicochemical; conditions: buffer
How it was run: (§3)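 Emission spectra recorded at 0.1 mM in water, 10 mM PBS pH 7.4, or DMEM/F12K with 10% FBS; excitation 410 nm or 467 nm, slit width 3.0 nm.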

[5] = Stability of the compound in FBS supplemented DMEM-F12 medium incubated for >= 1 month under dark condition
[6] = Stability of the compound in DMSO incubated for >= 1 month under dark condition; format: physicochemical
[7] = Stability of the compound in water incubated for >= 1 month under dark condition; format: physicochemical; conditions: buffer
RAW264.7 [8] = test: Cytotoxicity against mouse RAW264.7 cells assessed as reduction in cell viability up to 100 uM incubated for 1 hr under 460 nm LED light illumination and measured after 23 hrs by MTT assay; format: cell-based; conditions: raw264.7, 1 h
How it was run: (§4)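 RAW 264.7 cells (within 5 passages, phenol-red-free DMEM-F12K, 10% FBS) seeded at 1.0×10^4/well for 24 h, then dosed 0.08–100 μM (≤0.4% DMSO). Light arm: blue LED array (66,351 lx) 1 h, then 23 h more; dark arm kept unlit. MTT 4 h, formazan in DMSO, A560 minus A750, normalised to vehicle; 3 biological × 3 technical replicates, mean ± SEM.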

[9] = Emission property of the compound in DMSO assessed as excited state emission wavelength at 100 uM; format: physicochemical
RAW264.7 [10] = test: Dark toxicity against mouse RAW264.7 cells assessed as reduction in cell viability up to 100 uM after 24 hrs by MTT assay; format: cell-based; conditions: raw264.7, 24 h; how it was run: as §4
[11] = Emission property of the compound in DMSO assessed as tautomeric state emission wavelength at 100 uM; format: physicochemical
[12] = Solubility of the compound in water at < 50 mM; format: physicochemical; conditions: buffer
[13] = Drug metabolism in DMSO assessed as CO release at 0.05 mmol incubated for 24 hrs under 419 nm light illumination
[14] = Absorption property of the compound in DMSO assessed as minimum absorption wavelength at 100 uM; format: physicochemical
[15] = Emission property of the compound in pH 7.4 PBS buffer assessed as excited state emission wavelength at 100 uM; format: physicochemical; conditions: pH 7.4, 100 µM
[16] = Drug metabolism in mouse RAW264.7 cells assessed as CO release at 50 uM incubated 4 hrs prior to compound washout followed by 1-Ac addition for 30 mins and subsequent 460 nm LED light illumination for 1 hr by Hoechst 33342 dye based fluorescence assay; format: ADME, cell-based; conditions: raw264.7, 4 h
How it was run: (§5)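 RAW 264.7 cells on chamber slides given 50 μM compound 4 h, then washed 3x with plain medium or left unwashed; Nile red CO sensor 1-Ac 5 μM final (0.2% DMSO) 30 min; blue LED (66,351 lx, 2 cm) 1 h at 37 °C, then 1 h dark at 37 °C; Hoechst 33342 stain; red channel ex 550–600/em 598–660 nm.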

[17] = Drug metabolism in DMSO assessed as sodium 7-(benzoyloxy)-6-carboxynaphthalene-1-sulfonate metabolite formation at […] after 24 hrs illuminated with visible light by 1H-NMR analysis
How it was run: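 Roughly 0.05 mmol compound in 5.0 mL DMSO, under air, irradiated in a photoreactor with 419 nm lamps (2,450 lx) until the lowest-energy absorption band disappeared (~24 h); photoproduct then characterised.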

[18] = Drug metabolism in DMSO assessed as sodium 7-(benzoyloxy)-6-carboxynaphthalene-1-sulfonate metabolite formation at 0.05 mmol incubated for 24 hrs under 419 nm light illumination by HMBC analysis
RAW264.7 [19] = test: Antiinflammatory activity in mouse RAW264.7 cells assessed as reduction in LPS-induced TNF-alpha level up to 1 uM incubated for 4 hrs prior to 460 nm LED light illumination for 1 hr followed by 6 hrs incubation under dark condition and subsequent LPS-stimulation and measured after 1 hr by ELISA; format: functional, cell-based; how it was run: as §2
[20] = Drug uptake in mouse RAW264.7 cells assessed as intracellular accumulation at 50 uM after 4 hrs by Hoechst 33342 staining based fluorescence inverted microscopic method; format: ADME, cell-based; conditions: raw264.7, 4 h
How it was run: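 RAW 264.7 cells seeded at 1.0×10^4 cells/[…] in chamber slides, adhered 24 h, exposed to 50 μM compound (from 25 mM DMSO stock; 0.4% DMSO final) 4 h with minimal light; Hoechst 33342 15 min, three PBS washes; imaged at 20x, blue channel ex 310–390/em 420–470 nm.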

[21] = Absorption property of the compound in 10% FBS supplemented DMEM-F12 medium assessed as absorption wavelength at 100 uM; format: physicochemical
[22] = Drug metabolism in DMSO assessed as sodium 7-(benzoyloxy)-6-carboxynaphthalene-1-sulfonate metabolite formation at 0.05 mmol incubated for 24 hrs under 419 nm light illumination by 13C-NMR analysis
[23] = Drug metabolism in DMSO assessed as sodium 7-(benzoyloxy)-6-carboxynaphthalene-1-sulfonate metabolite formation at 0.05 mmol incubated for 24 hrs under 419 nm light illumination by HSQC analysis
Albumin [24] = biological target: T1, Albumin; test: Binding affinity to bovine serum albumin at pH 7.4 TRIS buffer by fluorescence based Stern-Volmer plot analysis; format: ADME; conditions: cattle, isolated protein; how it was run: as §1
[25] = Drug metabolism in DMSO assessed as sodium 7-(benzoyloxy)-6-carboxynaphthalene-1-sulfonate metabolite formation at 0.05 mmol incubated for 24 hrs under 419 nm light illumination by ESI/APCI-MS analysis
[26] = Drug metabolism in DMSO assessed as sodium 7-(benzoyloxy)-6-carboxynaphthalene-1-sulfonate metabolite formation at 0.05 mmol incubated for 24 hrs under 419 nm light illumination by 2D-COSY analysis
[27] = Drug uptake in mouse RAW264.7 cells assessed as extracellular accumulation at 50 uM incubated for 4 hrs under dark condition followed by compound washout by Hoechst 33342 staining based fluorescence inverted microscopic method; format: ADME, cell-based; conditions: raw264.7, 4 h
How it was run: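 After 4 h dark incubation of RAW 264.7 cells with 50 μM compound, cells washed with medium containing 10% FBS; pooled washes read by fluorescence (ex 410 nm, slit 3.0 nm) against a 50 μM standard.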

[28] = Emission property of the compound in 10% FBS supplemented DMEM-F12 medium assessed as excitation wavelength; format: physicochemical
[29] = Absorption property of the compound in pH 7.4 PBS buffer assessed as absorption wavelength at 100 uM; format: physicochemical; conditions: pH 7.4, 100 µM
[30] = Drug metabolism in mouse RAW264.7 cells assessed as CO release at 50 uM preincubated 4 hrs followed by 1-Ac addition for 30 mins and subsequent 460 nm LED light illumination for 1 hr by Hoechst 33342 dye based fluorescence assay; format: ADME, cell-based; conditions: raw264.7, 50 µM; how it was run: as §5
[31] = Emission property of the compound in 10% FBS supplemented DMEM-F12 medium assessed as emission wavelength at 100 uM; format: physicochemical; how it was run: as §3
[32] = Solubility of the compound in FBS supplemented DMEM-F12 medium at < 50 mM; format: physicochemical
[33] = Solubility of the compound in DMSO at < 50 mM; format: physicochemical
[34] = Absorption property of the compound in water assessed as absorption wavelength at 100 uM; format: physicochemical; conditions: buffer
[35] = Solubility of the compound in PBS buffer at < 50 mM; format: physicochemical
[36] = Drug metabolism in DMSO assessed as sodium 7-(benzoyloxy)-6-carboxynaphthalene-1-sulfonate metabolite formation at 0.05 mmol incubated for 24 hrs under 419 nm light illumination by FTIR analysis
RAW264.7 [37] = test: Cytotoxicity against mouse RAW264.7 cells assessed as reduction in cell viability incubated for 1 hr under 460 nm LED light illumination and measured after 23 hrs by MTT assay; format: cell-based; conditions: for Activity: mouse, raw264.7; how it was run: as §4
[38] = Absorption property of the compound in DMSO assessed as reduction in absorption wavelength at 0.05 mmol incubated for 14 hrs under 419 nm light illumination; format: physicochemical

## O=c1c(O)c(-c2ccccc2)oc2cc3c(S(=O)(=O)[O-])cccc3cc12.[Na+]
Albumin [1]
  Activity: Active
RAW264.7 [2]
  Activity: Active
[3]
  Stability: Stable
[4]
  Activity: 560 nm
[5]
  Stability: Stable
[6]
  Stability: Stable
[7]
  Stability: Stable
RAW264.7 [8]
  Activity: Non-Toxic
[9]
  Activity: 480 nm
RAW264.7 [10]
  Activity: Non-Toxic
[11]
  Activity: 610 nm
[12]
  solubility: Soluble
[13]
  Drug metabolism: Metabolite detected
[14]
  Activity: 410 nm
[15]
  Activity: 410 nm
[16]
  Drug metabolism: Metabolite_Detected
[17]
  Drug metabolism: Metabolite detected
[18]
  Drug metabolism: Metabolite detected
RAW264.7 [19]
  Activity: Active
[20]
  Drug uptake: Not Active
[21]
  Activity: 450 to 500 nm
[22]
  Drug metabolism: Metabolite detected
[23]
  Drug metabolism: Metabolite detected
Albumin [24]
  Ka: 4.1 ×10⁵ /M
[25]
  Drug metabolism: Metabolite detected
[26]
  Drug metabolism: Metabolite detected
[27]
  Drug uptake: Not Active
[28]
  Activity: 467 nm
[29]
  Activity: 450 to 500 nm
[30]
  Drug metabolism: Metabolite_Detected
[31]
  Activity: 600 nm
[32]
  solubility: Soluble
[33]
  solubility: Soluble
[34]
  Activity: 450 to 500 nm
[35]
  solubility: Soluble
[36]
  Drug metabolism: Metabolite detected

## O=c1c(O)c(-c2ccccc2)oc2cc3ccccc3cc12
Albumin [1]
  Activity: Active
RAW264.7 [2]
  Activity: Active
RAW264.7 [10]
  Activity: Non-Toxic
RAW264.7 [37]; Mus musculus, RAW264.7
  IC50: 22.4 µM
[13]
  Drug metabolism: Metabolite detected
[16]
  Drug metabolism: Metabolite_Detected
RAW264.7 [19]
  Activity: Active
[20]
  Drug uptake: Active
Albumin [24]
  Ka: 3.2 ×10³ /M
[38]
  Activity: Active

## O=C(Oc1cc2ccccc2cc1C(=O)O)c1ccccc1
RAW264.7 [37]
  Activity: Non-Toxic

## O=C(Oc1cc2c(S(=O)(=O)O)cccc2cc1C(=O)O)c1ccccc1
RAW264.7 [37]
  Activity: Non-Toxic
